Among the data in ChEMBL document CHEMBL1136251, “Synthesis and biological evaluation of menthol-based derivatives as inhibitors of plasminogen activator inhibitor-1 (PAI-1)” (Bioorg Med Chem Lett, 2003) are IC50 and bioavailability values, retold here.

pIC50: −log10 of the molar value. Some results are limits rather than exact numbers.

Data set [1] deals with T1, Plasminogen activator inhibitor 1 (Homo sapiens, UniProt P05121). Nature of the data set: Plasminogen Activator Inhibitor-1 (PAI-1) activity was determined by inhibition of Urokinase-type plasminogen activator using primary assay. The essentials: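 Human recombinant PAI-1 (6 nM) preincubated with compound for 2 min at room temperature in 50 mM Tris-HCl, 150 mM NaCl, 2.5 mM CaCl2, 0.1% PEG 6000, pH 7.5. Human kidney urokinase (0.0175 units/mL) added for a further 2 min, then chromogenic substrate S2444. Rate of absorbance change read at 405 nm. Controls with uPA alone and uPA plus PAI-1 on each plate. IC50 taken from dose-response curve fit.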

Data set [2] is described as follows: Bioavailability in rat (cannulated) (dose 2 mg/kg). It counts as ADME, organism-based. Conditions: in vivo. The essentials: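 Given intravenously and orally at 2 mg/kg to cannulated conscious rats. Vehicle: 94% PEG/2% 0.1HCl/4% EtOH solution.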
Data set [3] deals with T1, Plasminogen activator inhibitor 1. As to the kind of experiment: Plasminogen Activator Inhibitor-1 (PAI-1) activity was determined using plasma clot lysis assay. It counts as functional, cell-free. In short, it runs like this:
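Pooled human plasma diluted 1:3 in 150 mM NaCl, 2 mM CaCl2, 20 mM Hepes, pH 7.4. Clotting started with human thrombin (30 nM), with exogenous human tPA (4 nM) present. Lysis followed at 37 °C by absorbance at 405 nm.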

T1 sequence (P05121 whole entry): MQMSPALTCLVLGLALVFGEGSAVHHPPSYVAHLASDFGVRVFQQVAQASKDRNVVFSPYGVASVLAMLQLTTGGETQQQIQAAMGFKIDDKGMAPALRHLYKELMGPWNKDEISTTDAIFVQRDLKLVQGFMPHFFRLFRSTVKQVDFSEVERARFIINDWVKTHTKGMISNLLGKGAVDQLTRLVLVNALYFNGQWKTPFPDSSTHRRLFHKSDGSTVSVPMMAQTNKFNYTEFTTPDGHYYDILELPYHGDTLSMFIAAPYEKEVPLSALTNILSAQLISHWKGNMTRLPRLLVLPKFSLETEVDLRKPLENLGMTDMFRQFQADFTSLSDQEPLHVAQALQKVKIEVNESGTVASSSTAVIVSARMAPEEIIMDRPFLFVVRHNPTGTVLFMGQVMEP

In turn, `CC(C)[C@@H]1CC[C@@H](C)C[C@H]1OCC(=O)NCc1ccc(NCc2cc([N+](=O)[O-])ccc2Oc2cc(Oc3ccccc3)ccc2C(=O)O)cc1` gave a negative logarithm of the IC50 (pIC50) in data set [1] of 5.59.

In data set [1], `COc1cc(C(=O)O)c2c(c1C)OC(=O)c1c(C)cc(O)c(CN3CCC(NC(=O)CO[C@@H]4C[C@H](C)CC[C@H]4C(C)C)CC3)c1O2` had a negative logarithm of the IC50 (pIC50) of under 4.82.

Take `CC(C)[C@@H]1CC[C@@H](C)C[C@H]1OCC(=O)Nc1cc(N[C@H]2CC[C@H](C(=O)O)CC2)ccc1[N+](=O)[O-]`: in data set [1], the pIC50 is 5.96.

`COc1cccc(CNc2ccc(CNC(=O)CO[C@@H]3C[C@H](C)CC[C@H]3C(C)C)cc2)c1Oc1ncccc1C(=O)O` showed a pIC50 in data set [1] of 6.30.

As to `CC(C)[C@@H]1CC[C@@H](C)C[C@H]1OCC(=O)NCc1ccc(NCc2cccc(C(=O)O)c2)cc1`, the pIC50 in data set [1] was 5.11.

For `CCCN(Cc1ccc(NCc2c(O)cc(C)c3c2Oc2c(C(=O)O)cc(OC)c(C)c2OC3=O)cc1)C(=O)CO[C@@H]1C[C@H](C)CC[C@H]1C(C)C`, the pIC50 in data set [1] was 5.30.

With `CC(C)[C@@H]1CC[C@@H](C)C[C@H]1OCC(=O)Nc1cc(Oc2ccc(C(=O)O)cc2)ccc1[N+](=O)[O-]`, the negative-log IC50 (pIC50) in data set [1] was 6.42; in data set [3], 8.00. The bioavailability in data set [2] turned out to be 24%.

Molecule `COc1cc(C(=O)O)c(Oc2c(CNc3ccc(CNC(=O)CO[C@@H]4C[C@H](C)CC[C@H]4C(C)C)cc3)c(O)cc(C)c2C(=O)O)c(O)c1C` showed a pIC50 in data set [1] of 5.74.

`CC(C)[C@@H]1CC[C@@H](C)C[C@H]1OCC(=O)Nc1cc(N2CC(C(=O)O)C2)ccc1[N+](=O)[O-]` gave a negative-log IC50 (pIC50) in data set [1] of 5.54.

For the molecule `COc1cc(C(=O)O)c(Oc2c(CNc3ccc(CNC(=O)CO[C@@H]4C[C@H](C)CC[C@H]4C(C)C)cc3)c(O)cc(C)c2C(N)=O)c(O)c1C`, in data set [1], the pIC50 is 6.22.

In data set [1], `COc1cc(C(=O)O)c2c(c1C)OC(=O)c1c(C)cc(O)c(CNc3ccc(CCNC(=O)CO[C@@H]4C[C@H](C)CC[C@H]4C(C)C)cc3)c1O2` gave a pIC50 of 5.41.

`COc1ccc(Oc2ccccc2CNc2ccc(CNC(=O)CO[C@@H]3C[C@H](C)CC[C@H]3C(C)C)cc2)c(C(=O)O)c1`: the pIC50 in data set [1] was 5.85.

On to `COc1cccc(CNc2ccc(CNC(=O)CO[C@@H]3C[C@H](C)CC[C@H]3C(C)C)cc2)c1Oc1ccc(N)cc1C(=O)O`, for which the negative-log IC50 (pIC50) in data set [1] is 6.15.

`CC(C)[C@@H]1CC[C@@H](C)C[C@H]1OCC(=O)Nc1cc(N2CCCC2C(=O)O)ccc1[N+](=O)[O-]` (some centres undefined) showed a pIC50 in data set [1] of 5.66.

Regarding `CC(C)[C@@H]1CC[C@@H](C)C[C@H]1OCC(=O)Nc1cc(N2CCC(C(=O)O)CC2)ccc1[N+](=O)[O-]`, the pIC50 in data set [1] was 6.03; in data set [3] it was 8.00. This molecule yielded a bioavailability in data set [2] of under 10%.

Take `CC(C)[C@@H]1CC[C@@H](C)C[C@H]1OCC(=O)NCc1ccc(NCc2cc([N+](=O)[O-])ccc2O)cc1`: in data set [1], the pIC50 was 5.57.

Molecule `CC(C)[C@@H]1CC[C@@H](C)C[C@H]1OCC(=O)NCc1ccc(NCc2ccncc2)cc1` had a pIC50 in data set [1] of under 4.82.

`CC(C)[C@@H]1CC[C@@H](C)C[C@H]1OCC(=O)NCc1ccc(NCc2cc([N+](=O)[O-])ccc2Oc2ccccc2C(=O)O)cc1`: the pIC50 in data set [1] is 6.15.

In data set [1], `CC(C)[C@@H]1CC[C@@H](C)C[C@H]1OCC(=O)NCc1ccc(NCc2ccccc2Oc2ccccc2)cc1` had a negative logarithm of the IC50 (pIC50) of under 4.82.

Take `COc1cc(C(=O)O)c2c(c1C)OC(=O)c1c(C)cc(O)c(CNc3ccc(NC(=O)CO[C@@H]4C[C@H](C)CC[C@H]4C(C)C)nc3)c1O2`: the negative-log IC50 (pIC50) in data set [1] was 6.28.

Take `CC(C)[C@@H]1CC[C@@H](C)C[C@H]1OCC(=O)NCc1ccc(NCc2ccc(C(=O)O)cc2)cc1`: in data set [1], the pIC50 was 5.49.

Turning to `COc1cc(C(=O)O)c2c(c1C)OC(=O)c1c(C)cc(O)c(CNc3ccc(CNC(=O)CO[C@@H]4C[C@H](C)CC[C@H]4C(C)C)cc3)c1O2`, the pIC50 in data set [1] is 5.85; in data set [3], 7.00. In data set [2], the bioavailability is 23%.

Turning to `CC(C)[C@@H]1CC[C@@H](C)C[C@H]1OCC(=O)NCc1ccc(NCc2c(F)cccc2Oc2c(O)cccc2C(=O)O)cc1`, the negative-log IC50 (pIC50) in data set [1] was 6.15.

In data set [1], `COc1cc(C(=O)O)c2c(c1C)OC(=O)c1c(C)cc(O)c(CNc3ccc(NC(=O)CO[C@@H]4C[C@H](C)CC[C@H]4C(C)C)cc3)c1O2` showed a negative-log IC50 (pIC50) of 5.96.

On to `CC(C)[C@@H]1CC[C@@H](C)C[C@H]1OCC(=O)Nc1cc(Oc2cccc(C(=O)O)c2)ccc1[N+](=O)[O-]`, for which the pIC50 was 6.40 in data set [1] and 7.00 in data set [3]. The bioavailability in data set [2] was under 10%.

In data set [1], `CC(C)[C@@H]1CC[C@@H](C)C[C@H]1OCC(=O)Nc1cc(N2CCCCC2C(=O)O)ccc1[N+](=O)[O-]` (some centres undefined) gave a pIC50 of 5.54.

`COc1cc(C(=O)O)c2c(c1C)OC(=O)c1c(C)cc(O)c(CNc3cccc(CNC(=O)CO[C@@H]4C[C@H](C)CC[C@H]4C(C)C)c3)c1O2` gave a pIC50 in data set [1] of 5.85.

Take `CC(C)[C@@H]1CC[C@@H](C)C[C@H]1OCC(=O)NCc1ccc(NCc2ccccc2)cc1`: in data set [1], the pIC50 was under 4.82.

In data set [1], `CC(C)[C@@H]1CC[C@@H](C)C[C@H]1OCC(=O)NCc1ccc(NCc2ccccc2S(=O)(=O)O)cc1` showed a pIC50 of under 4.82.

Consider `COc1ccc(Oc2cccc(F)c2CNc2ccc(CNC(=O)CO[C@@H]3C[C@H](C)CC[C@H]3C(C)C)cc2)c(C(=O)O)c1`, for which the pIC50 in data set [1] was 5.85.

For the molecule `CC(C)[C@@H]1CC[C@@H](C)C[C@H]1OCC(=O)Nc1cc(N2CCCC(C(=O)O)C2)ccc1[N+](=O)[O-]` (some centres undefined), in data set [1], the negative-log IC50 (pIC50) is 6.05.

`CC(C)[C@@H]1CC[C@@H](C)C[C@H]1OCC(=O)Nc1cc(Oc2ccc(C(=O)O)cn2)ccc1[N+](=O)[O-]`: the pIC50 in data set [1] was 5.59.

As to `CC(C)[C@@H]1CC[C@@H](C)C[C@H]1OCC(=O)Nc1cc(N[C@H]2CC[C@@H](C(=O)O)CC2)ccc1[N+](=O)[O-]`, in data set [1], the pIC50 is 6.05.

In the case of `COc1cccc(CNc2ccc(CNC(=O)CO[C@@H]3C[C@H](C)CC[C@H]3C(C)C)cc2)c1Oc1ccc([N+](=O)[O-])cc1C(=O)O`, the pIC50 in data set [1] was 5.92; in data set [3], 7.00. Further, the bioavailability in data set [2] came out at 94%.

What is called pIC50 is the negative decadic logarithm of the IC50, by convention in mol/L. Low readings indicate a large IC50, high ones a small IC50. As a reminder, the bioavailability is the share of a dose that reaches the circulation, judged against a reference dose that is usually intravenous.
